Yeast lifespan up = compounds extending yeast replicative lifespan, primary screen, S. cerevisiae, OD615; S. cerevisiae growth with nicotinamide; deaD strain in restrictive glucose medium; inhibition of the nicotinamide effect, % at 10 µM; 130,000 compounds, 0.68% hits; AID 775, 2007;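 active = inhibition above a set limit, placed 3 SD over the median of all compounds, cut at about 26% in these data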;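 also: 0% = nicotinamide-treated wells and 100% = cells grown without nicotinamide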
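Assay system: engineered S. cerevisiae DeaD replicative-lifespan strain, galactose-grown log-phase cells; medium: restrictive CSMM-D dextrose medium; also added: nicotinamide, 1.5 mM, co-present with compound; schedule: 48 h compound exposure at 30 °C, humidified; detection: absorbance at 615 nm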
PostGolgi yeast = phenotypic screen on post-Golgi transport, primary screen; post-Golgi transport phenotypic cell assay; 98,000 compounds, 0.9% hits; inhibition, % at 10 µM; AID 739, 2007;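 also: yeast cells grown in 1536-well plates; yeast grown about 18 h at 30C before absorbance read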
Yeast growth inh = growth inhibitors of yeast BB579 in restrictive medium, primary screen, yeast lifespan-shortening project, S. cerevisiae. AID 804, 2007. OD615, 48 h. 140,000 compounds, 0.51% hits. inhibition, % at 10 µM;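 active = inhibition above a set limit, 3 SD over the mean compound inhibition, cut at about 44% in these data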
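System: DeaD yeast strain BB579; buffer or medium: CSMM-D dextrose restrictive medium; technique: OD at 615 nm; schedule: 4 h cell preincubation, 48 h compound exposure, 30 °C humidified; doses: single 10 µM dose; controls: amphotericin B 10 µg/mL, positive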
PostGolgi ctrl = growth inhibition of yeast control strain, primary screen, counter-screen for post-Golgi transport modulator project. AID 738, 2007. inhibition, % at 10 µM. efflux-deficient yeast background strain, growth absorbance A615, 16 h. 98,000 compounds, 5% hits
Starred values were filed as active, the others as inactive; x = no result shown. This excerpt belongs to a sample that is enriched for hits. Rule as the data show it, unless noted: active = inhibition above about 30%; inactive = the rest.

SMILES | Yeast lifespan up | PostGolgi yeast | Yeast growth inh | PostGolgi ctrl
Cc1c(NC(=O)Nc2cccc(Cl)c2)c(=O)n(-c2ccccc2)n1C | -10 | -9 | -22 | 37*
COc1ccc(N(CC(=O)NCc2cccnc2)S(=O)(=O)c2c(C)nn(C)c2C)cc1 | -9 | -4 | 20 | 37*
CCCc1cc(C(=O)Nc2ccccc2C(=O)OC)no1 | -5 | 3 | -25 | 19
Cc1cc2cc(CN(C(=O)C3CC3)C3CCCC3)c3nnnn3c2cc1C | -4 | -7 | -32 | 14
Cc1ccc(-n2c(C)nnc2SCC(=O)N2CCc3ccccc3C2)cc1 | 3 | x | -31 | x
CCC(CC)C(=O)NCCc1cc2ccc(OC)cc2[nH]c1=O | -14 | -2 | -39 | 6
CC(C)c1cc(CN2CCN(CCC#N)CC2)cc(C(C)C)c1O | -11 | -2 | -44 | 9
CC(=O)NS(=O)(=O)c1ccc(NC(=O)NC2CCCCC2)cc1 | -5 | -2 | -4 | 10
CCOC(=O)N1CCN(CC(O)COc2ccccc2C(C)CC)CC1 (configuration not stated) | 2 | 50* | -42 | 26
c1ccc(COc2ccc(OCCn3cncn3)cc2)cc1 | -16 | -1 | -35 | 3
O=C1C2C3C=CC(C3=C(c3ccccc3)c3ccccc3)C2C(=O)N1Cc1ccccc1 (configuration not stated) | -7 | -4 | -13 | 8
COc1ccc(-n2c(SCC(=O)Nc3ccc4c(c3)OCO4)nc3ccccc3c2=O)cc1 | 0 | -3 | -63 | 54*
COc1ccc(N2CCN(C(c3cccs3)c3nnnn3C3CCCC3)CC2)cc1 (configuration not stated) | -8 | 13 | -7 | 78*
O=C(COc1ccc(Br)cc1)N1CCN(c2ccc([N+](=O)[O-])c(N3CCCCC3)c2)CC1 | -2 | x | -14 | x
O=C(COc1ccccc1F)NC1CCN(Cc2ccccc2)CC1 | -5 | 54* | -22 | 28
O=C(CN1CCN(S(=O)(=O)c2ccccc2)CC1)Nc1ccc(Cl)c(Cl)c1 | -14 | -1 | -5 | 16
COc1ccccc1CN=c1c([N+](=O)[O-])nn(-c2ccc3c(c2)OCCO3)n1O | 2 | x | -38 | x
CC(C)(Oc1ccc(Cl)cc1)C(=O)N1CCN(c2ccccn2)CC1 | 4 | 1 | -29 | 50*
CC1CCC(n2c(=S)[nH]c3ccccc3c2=O)CC1 (configuration not stated) | -11 | 3 | -7 | 49*
CC(C)N=c1scc(-c2cccs2)n1/N=C/c1ccc(O)c(O)c1O | 2 | x | 96* | x
O=C1CCC(/C=C/c2ccccc2)=NN1Cc1ccccc1Cl | -6 | -16 | -81 | 39*
CC(=O)c1c(C)oc2c1C(=O)c1ccccc1C2=O | -7 | x | 62* | x
O=C(Nc1nccs1)Oc1ccccc1 | -20 | -5 | -49 | 37*
O=C(NC1CCCCC1)C(c1ccc(F)cc1)N(Cc1ccc2c(c1)OCO2)C(=O)c1cnsn1 (configuration not stated) | x | x | -27 | x
O=C1CS/C(=N\C(=O)N2c3ccccc3Sc3ccccc32)N1 | -12 | -9 | -40 | 1
SMILES | Yeast lifespan up | PostGolgi yeast | Yeast growth inh | PostGolgi ctrl
CCCCNC(=O)C1=C(N)C(C(=O)Nc2ccc(C)c(S(=O)(=O)N3CCCCC3)c2)SC1=Nc1ccc(C)cc1C (configuration not stated) | -7 | 8 | -34 | 1
O=C(NC1CC2CCC1C2)C1COc2ccccc2O1 (configuration not stated) | -1 | 0 | -37 | 31*
CCOC(=O)c1sc(NC(=O)COC(=O)Cn2cnc3ccccc32)c(C(=O)OCC)c1C | -6 | 4 | -2 | -3
C/C(=N/NC(=O)c1cc2ccccc2cc1O)C1C(=O)c2ccccc2C1=O | 1 | -11 | -39 | 3
COC(=O)Nc1ccc2ncn(C)c(=O)c2c1 | -7 | -2 | 4 | 7
CC1=NN(c2ccccc2)C(=O)/C1=C\C=C1/N(C)c2ccccc2C1(C)C | -8 | x | 10 | x
Cc1ccc(-c2nc3ncccc3o2)cc1NC(=O)c1cc2ccccc2o1 | -7 | -2 | -71 | 8
Cc1nc(-c2ccccc2)sc1C(=O)CSc1ccc(F)cc1 | -16 | -1 | -10 | 13
CN(O)/C=c1/ccc2c(n1)C(=O)C=CC=2 | -11 | 4 | 97* | 24
CC1(C)Cc2c(sc3c2c(=N)n(Cc2ccco2)c(=O)n3Cc2ccc(Cl)cc2)CO1 | -14 | 6 | -51 | 97*
O=C(CN(Cc1ccccc1)C(=O)c1cccc([N+](=O)[O-])c1)Nc1c(Cl)cc(Cl)cc1Cl | 5 | x | -30 | x
Cc1ccc2oc(-c3ccc(NC(=O)c4cccnc4)cc3)nc2c1 | -12 | -7 | -17 | 66*
CCC(c1nnnn1CCc1ccccc1)N1CCN(C(=O)c2ccco2)CC1 (configuration not stated) | -21 | 9 | -16 | 22
Cc1cccc(OCC(=O)O/N=C(\N)Cc2ccc(Cl)cc2)c1 | -11 | 30* | -59 | -2
O=C(CSc1ncn(-c2ccccc2)n1)Nc1nc2ccccc2s1 | -19 | 3 | -19 | 25
Cc1ccc(NS(=O)(=O)c2cccc(C(=O)OCC(=O)NCc3ccco3)c2)cc1 | -8 | -2 | -38 | -13
CCc1nnc(NC(=O)c2ccc(COc3ccc(C)cc3)o2)s1 | -4 | -3 | -39 | 1
Cc1[nH]c(-c2ccc3c(c2)OCO3)nc1C(=O)O | -5 | -2 | 17 | 31*
COc1cccc(OC)c1C(=O)Nc1cccc(C(C)=O)c1 | x | x | -31 | x
Cc1ccc(NCc2nnc(SCc3ccc(C#N)cc3)n2Cc2ccco2)c(C)c1 | -10 | 49* | -28 | 40*
Cc1ccc(S(=O)(=O)c2cc3c(=O)n4ccccc4nc3n(C)c2=N)cc1 | -8 | 2 | -37 | 32*
COc1ccc(CNc2nc(-c3cccnc3)nn2C(=O)c2cccs2)cc1 | -1 | -3 | 0 | 40*
C=CCO/N=C/C1C(=O)CC(C)(C)CC1=O | 39* | x | -12 | x
O=C(CN1C(=O)/C(=C\c2ccc(F)cc2)Oc2ccccc21)NCc1ccco1 | -4 | x | -19 | x
Cc1ccc(NC(=O)c2cccs2)cc1NC(=O)c1ccco1 | -19 | -13 | -32 | 32*
SMILES | Yeast lifespan up | PostGolgi yeast | Yeast growth inh | PostGolgi ctrl
O=C(COc1cccc(Cl)c1)NNC(=S)Nc1ccccc1 | 1 | x | -11 | x
O=C(Nc1nnc(C2CC2)s1)c1cc(S(=O)(=O)N2CCN(c3ccccc3)CC2)ccc1Cl | 1 | 12 | -47 | 33*
CC(=O)N1CCN=C1SCc1c(F)cccc1Cl | -6 | 3 | -1 | 32*
O=C(c1ccco1)N1N=C(c2cccs2)CC1c1ccc(F)cc1 (configuration not stated) | -5 | 14 | -7 | 35*
CCOC(=O)c1nnn(CC(=O)Nc2ccccc2OC)c1C(=O)OCC | 3 | -5 | -53 | 10
O=C(COc1ccccc1)NCCc1cn2ccsc2n1 | -11 | -5 | 10 | 11
CCOCC(=O)Nc1cc(-c2cn3cccnc3n2)ccc1C | 2 | -21 | -24 | 36*

High-throughput results as filed in PubChem BioAssay.
